This note sets out measurements from ChEMBL document CHEMBL1155664, “New carbazole alkaloids from Clausena anisata with antitumor promoting activity” (J Nat Prod, 2000).

Type in all cases: cell-based
Series [1] has as its system Raji. The series is described as follows: Inhibition of 12-O-tetradecanoylphorbol-13-acetate-induced EBV-early antigen activation in human Raji cells assessed as EA activation at 16 nmol relative to 12-O-tetradecanoylphorbol-13-acetate. Also on record: scale not given: the % may be the effect or the level left. To be noted: human gammaherpesvirus 4. The procedure, abridged:
(§1)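 Raji cells induced with TPA (32 pmol = 20 ng/mL) plus compound at 10, 100, 500 or 1000 mol ratio/TPA (0.32, 3.2, 16, 32 nmol). EBV early antigen activation expressed as % of the TPA-only positive control (100%), given with S.D. Results count only where Raji viability stays at or above 60% at 2 days.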

Series [2] is described as follows: Cytotoxicity against human Raji cells assessed as cell viability at 16 nmol by trypan blue assay. The note with it: read-out: Activity. The procedure, abridged:
(§2)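 Raji cells treated with compound together with TPA (32 pmol, 20 ng/mL) at mole ratios to TPA of 10, 100, 500 or 1000 (0.32, 3.2, 16, 32 nmol). Viability determined by trypan blue staining 2 days after treatment. At least 60% viability is needed for the EBV-EA result to be valid.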

Series [3] has as its system Raji. The series is described as follows: Inhibition of 12-O-tetradecanoylphorbol-13-acetate-induced EBV-early antigen activation in human Raji cells assessed as EA activation at 32 nmol relative to 12-O-tetradecanoylphorbol-13-acetate. Also noted: scale not given: the % may be the effect or the level left. The note with it: human gammaherpesvirus 4. An outline of the steps:
as §1

Series [4] in a line: Cytotoxicity against human Raji cells assessed as cell viability at 0.32 nmol by trypan blue assay. The note with it: read-out: Activity. An outline of the steps:
as §2

Series [5] in a line: Cytotoxicity against human Raji cells assessed as cell viability at 3.2 nmol by trypan blue assay. The note with it: read-out: Activity. An outline of the steps:
as §2

Series [6] deals with Raji. The series is described as follows: Inhibition of 12-O-tetradecanoylphorbol-13-acetate-induced EBV-early antigen activation in human Raji cells assessed as EA activation at 0.32 nmol relative to 12-O-tetradecanoylphorbol-13-acetate. The note with it: human gammaherpesvirus 4. Also noted: scale not given: the % may be the effect or the level left. The procedure, abridged: as §1

Series [7] is described as follows: Cytotoxicity against human Raji cells assessed as cell viability at 32 nmol by trypan blue assay. The note with it: read-out: Activity. An outline of the steps:
as §2

The test system of series [8] is Raji. The series is described as follows: Inhibition of 12-O-tetradecanoylphorbol-13-acetate-induced EBV-early antigen activation in human Raji cells assessed as EA activation at 3.2 nmol relative to 12-O-tetradecanoylphorbol-13-acetate. Also noted: scale not given: the % may be the effect or the level left. The note with it: human gammaherpesvirus 4. An outline of the steps: as §1

Regarding `COC(=O)c1cc(O)c2[nH]c3ccccc3c2c1CC=C(C)C` [CLAUSINE F], the Activity was determined as 37.5% in the series on Raji [1], 20.2% with Raji [3], 94.6% in the series on Raji [6] and 69.8% in the series on Raji [8]. Further, in series [2], the viability at 16 nmol was above 80%. Besides, the viability at 0.32 nmol in series [4] was above 80%. The viability at 3.2 nmol in series [5] was above 80%. Moreover, in series [7], the viability at 32 nmol is 60%.

As for `COC(=O)c1cc(O)c2[nH]c3ccccc3c2c1` [CLAUSINE E], the Activity was determined as 42.4% in the series with Raji [1], 27.4% in the series on Raji [3], 100% in the series on Raji [6] and 74.6% in the series with Raji [8]. Further, the viability at 16 nmol in series [2] is above 80%. Besides, the viability at 0.32 nmol in series [4] is above 80%. Besides, the viability at 3.2 nmol in series [5] is above 80%. In series [7], the viability at 32 nmol was 60%.

As to `O=Cc1cc(O)c2[nH]c3ccccc3c2c1` [O-DEMETHYLMURRAYANINE], the Activity in the series with Raji [1] turned out to be 40.3%; with Raji [3], 25.2%; with Raji [6], 100%; with Raji [8], 69.4%. Also, the viability at 16 nmol in series [2] is above 80%. In series [4], the viability at 0.32 nmol is above 80%. Besides, in series [5], the viability at 3.2 nmol is above 80%. Further, the viability at 32 nmol in series [7] came out at 60%.

Regarding `COC(=O)c1cc(OC)c2[nH]c3ccccc3c2c1CC=C(C)C` [CLAUSAMINE], the Activity in the series with Raji [1] is 34.2%; in the series on Raji [3], 18.2%; in the series on Raji [6], 92.3%; with Raji [8] it was 66%. Further, the viability at 16 nmol in series [2] turned out to be 70%. In addition, the viability at 0.32 nmol in series [4] is above 80%. Moreover, the viability at 3.2 nmol in series [5] is above 80%. The viability at 32 nmol in series [7] stood at 60%.

`COC(=O)c1ccc2[nH]c3ccccc3c2c1`: the Activity is 46.3% in the series with Raji [1], 21.7% in the series on Raji [3], 100% with Raji [6] and 81.4% in the series on Raji [8]. Moreover, the viability at 16 nmol in series [2] was above 80%. In addition, the viability at 0.32 nmol in series [4] is above 80%. Besides, the viability at 3.2 nmol in series [5] is above 80%. The viability at 32 nmol in series [7] came to 60%.

For the compound `COc1cc2c(c3c1[nH]c1ccccc13)CC(C(C)(C)O)OC2=O` (configuration not stated) [CLAUSAMINE C], the Activity was 27.2% with Raji [1], 12.4% in the series with Raji [3], 92.3% in the series on Raji [6] and 72% in the series on Raji [8]. Besides, the viability at 16 nmol in series [2] is 70%. In series [4], the viability at 0.32 nmol was above 80%. The viability at 3.2 nmol in series [5] is above 80%. The viability at 32 nmol in series [7] worked out at 60%.

Consider `C=C(C)C1Cc2c(cc(O)c3[nH]c4ccccc4c23)C(=O)O1` (configuration not stated) [CLAUSAMINE A], for which the Activity in the series on Raji [1] came out at 28.3%; with Raji [3] it was 15.4%; in the series on Raji [6] it was 95.5%; in the series with Raji [8], 73.7%. Further, the viability at 16 nmol in series [2] worked out at 70%. Moreover, the viability at 0.32 nmol in series [4] is above 80%. For the same compound, in series [5], the viability at 3.2 nmol is above 80%. In addition, the viability at 32 nmol in series [7] is 60%.

Take `C=C(C)C1Cc2c(cc(OC)c3[nH]c4ccccc4c23)C(=O)O1` (configuration not stated) [CLAUSAMINE B]: the Activity was 39.2% in the series on Raji [1], 18.3% in the series on Raji [3], 100% with Raji [6] and 78.2% in the series with Raji [8]. In series [2], the viability at 16 nmol came to 70%. Also, the viability at 0.32 nmol in series [4] is above 80%. Further, in series [5], the viability at 3.2 nmol is above 80%. Also, the viability at 32 nmol in series [7] was found to be 60%.

Regarding `COc1cc(C=O)c(CC=C(C)C)c2c1[nH]c1ccccc12` [EKEBERGININE], the Activity in the series on Raji [1] amounted to 22.4%; in the series on Raji [3], 10.5%; in the series with Raji [6] it was 90.3%; in the series on Raji [8], 63.5%. Further, in series [2], the viability at 16 nmol was above 80%. Also, the viability at 0.32 nmol in series [4] is above 80%. Moreover, in series [5], the viability at 3.2 nmol is above 80%. Moreover, in series [7], the viability at 32 nmol is 60%.
